Data set [1] concerns the target T1, Mitogen-activated protein kinase kinase kinase kinase 2 (Homo sapiens, UniProt Q12851).
T1 sequence (Q12851 whole entry): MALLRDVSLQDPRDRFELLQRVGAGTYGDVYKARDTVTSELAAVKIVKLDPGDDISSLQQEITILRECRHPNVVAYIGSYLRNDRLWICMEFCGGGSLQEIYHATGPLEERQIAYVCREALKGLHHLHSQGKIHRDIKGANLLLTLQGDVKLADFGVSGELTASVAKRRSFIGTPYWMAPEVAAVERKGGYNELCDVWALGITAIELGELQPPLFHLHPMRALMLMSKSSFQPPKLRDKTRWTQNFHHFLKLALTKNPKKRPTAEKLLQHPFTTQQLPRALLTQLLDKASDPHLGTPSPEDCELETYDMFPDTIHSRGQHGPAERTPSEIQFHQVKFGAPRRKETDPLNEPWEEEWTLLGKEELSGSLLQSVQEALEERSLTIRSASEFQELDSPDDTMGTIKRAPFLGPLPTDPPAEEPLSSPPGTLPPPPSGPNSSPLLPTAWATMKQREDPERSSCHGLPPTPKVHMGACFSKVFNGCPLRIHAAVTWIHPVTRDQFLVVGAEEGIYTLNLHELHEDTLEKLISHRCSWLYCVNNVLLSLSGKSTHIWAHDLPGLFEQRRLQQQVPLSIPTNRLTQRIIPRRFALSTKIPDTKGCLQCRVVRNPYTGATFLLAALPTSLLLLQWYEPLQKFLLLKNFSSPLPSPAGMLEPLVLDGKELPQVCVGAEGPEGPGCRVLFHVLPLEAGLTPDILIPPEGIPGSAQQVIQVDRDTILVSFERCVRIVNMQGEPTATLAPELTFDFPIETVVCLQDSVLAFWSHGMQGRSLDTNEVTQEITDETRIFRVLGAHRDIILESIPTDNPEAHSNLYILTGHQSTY
The data set is described as follows: Inhibition of GCK (unknown origin) by radiometric biochemical kinase assay.

Data set [2] can be described thus: Growth inhibition of parental mouse BA/F3 cells after 72 hrs by celltiter-glo assay. It is filed as cell-based, BaF3. Background: In ATP-based viability assays light output follows the ATP content of the culture.
In data set [3] the test system is OCI-AML-3. The data set is described as follows: Growth inhibition of human OCI-AML3 cells harboring NRAS-Q61L mutant after 72 hrs by celltiter-glo assay. It is filed as functional. The settings on record: OCI-AML-3, 72 h.
A short description of data set [4]: Metabolic stability in dog liver microsomes assessed as compound remaining at 1 uM after 30 mins. It is filed as ADME, Canis lupus familiaris, microsome. The note with it: read-out: Stability.
Data set [5] in a line: Metabolic stability in mouse liver microsomes assessed as compound remaining at 1 uM after 30 mins. It is filed as ADME, microsome. The note with it: read-out: Stability.
Another data set addresses CYP2C9 (Homo sapiens, UniProt P11712). The data set is described as follows: Inhibition of CYP2C9 (unknown origin) assessed as activity remaining at 10 uM relative to control. Format: ADME. The settings on record: read-out: Activity.
For a further data set, the target named is CYP2D6 (Homo sapiens, UniProt P10635). The data set is described as follows: Inhibition of CYP2D6 (unknown origin) assessed as activity remaining at 10 uM relative to control. It is filed as ADME. The settings on record: read-out: Activity.
The next data set addresses CYP3A4 (Homo sapiens, UniProt P08684). The data set can be described thus: Inhibition of CYP3A4 (unknown origin) assessed as activity remaining at 10 uM relative to control. Format: ADME. The settings on record: read-out: Activity.
Data set [6] deals with Activated CDC42 kinase 1 (Mus musculus) (UniProt O54967). The data set is described as follows: Inhibition of ACK1 in mouse BA/F3 cells harboring NRAS-G12D mutant assessed as reduction in P70S6K1 phosphorylation at Thr421/Ser424 at 1 uM after 2 hrs by Western blot analysis. Format: cell-based. In short, it runs like this: (§1)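 Ba/F3-NRAS-G12D or OCI-AML3 cells exposed 2 h to compounds (1 µM, or a dose series in OCI-AML3); phospho-p70S6K1, phospho-AKT S473, phospho-JNK and phospho-p38 assessed by western blot, actin as loading control.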
For orientation: A western blot detects proteins with antibodies after separation by electrophoresis.

For data set [7], the target named is T2, Activated CDC42 kinase 1 (Homo sapiens, UniProt Q07912). The data set is described as follows: Inhibition of ACK1 in human OCI-AML3 cells harboring NRAS Q61L mutant assessed as reduction in P70S6K1 phosphorylation at Thr421/Ser424 at 1 uM after 2 hrs by Western blot analysis. Format: cell-based. In short, it runs like this:
as §1

For data set [8], the target named is T2, Activated CDC42 kinase 1. The data set can be described thus: Inhibition of ACK1 in human OCI-AML3 cells harboring NRAS Q61L mutant assessed as reduction in AKT phosphorylation at S473 at 1 uM after 2 hrs by Western blot analysis. It is filed as cell-based. Summed up:
as §1

Data set [9] concerns the target T3, Mitogen-activated protein kinase kinase kinase kinase 2 (Homo sapiens) (UniProt Q12851).
T3 sequence (whole entry): T1 sequence (Q12851 whole entry)
The data set is described as follows: Inhibition of GCK in human OCI-AML3 cells harboring NRAS Q61L mutant assessed as reduction in JNK phosphorylation at T183/Y185 at 1 uM after 2 hrs by Western blot analysis. Format: cell-based. In short, it runs like this: as §1

Data set [10] has as its system OCI-AML-3. The data set can be described thus: Inhibition of anchorage-independent cell growth in human OCI-AML3 cells harboring NRAS Q61L mutant assessed as reduction in colony number at 0.1 to 1 uM after 14 days by iodonitrotetrazolium chloride staining-based soft agar assay. It is filed as functional. Summed up:
(§2)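 OCI-AML3 cells embedded in 0.7% low-melting agar, incubated 2 weeks with compound at 0.1 or 1 µM; colony number and colony size per well measured by automated image analysis; n = 3 per condition, SD, one-way ANOVA.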

The subject of data set [11] is OCI-AML-3. The data set can be described thus: Inhibition of anchorage-independent cell growth in human OCI-AML3 cells harboring NRAS Q61L mutant assessed as reduction in colony size at 0.1 to 1 uM after 14 days by iodonitrotetrazolium chloride staining-based soft agar assay. It is filed as functional. Summed up:
as §2

Active and inactive are the calls of the source. The rule behind the calls is not given here.

CYP2C9, sequence (P11712 whole entry): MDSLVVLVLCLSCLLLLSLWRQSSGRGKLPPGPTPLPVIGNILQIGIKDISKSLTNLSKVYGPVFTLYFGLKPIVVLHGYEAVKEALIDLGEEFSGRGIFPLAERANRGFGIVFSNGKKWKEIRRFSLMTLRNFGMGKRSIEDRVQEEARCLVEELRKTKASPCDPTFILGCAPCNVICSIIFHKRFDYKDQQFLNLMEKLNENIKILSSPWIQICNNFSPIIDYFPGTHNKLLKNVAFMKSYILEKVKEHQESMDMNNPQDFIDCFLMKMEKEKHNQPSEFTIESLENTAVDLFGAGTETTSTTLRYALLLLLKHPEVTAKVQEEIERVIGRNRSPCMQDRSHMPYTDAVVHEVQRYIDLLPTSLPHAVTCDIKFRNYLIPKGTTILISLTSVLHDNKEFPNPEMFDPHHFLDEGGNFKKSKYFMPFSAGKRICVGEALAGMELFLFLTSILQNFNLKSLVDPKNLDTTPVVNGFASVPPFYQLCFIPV
T2 sequence (Q07912 whole entry, looked up): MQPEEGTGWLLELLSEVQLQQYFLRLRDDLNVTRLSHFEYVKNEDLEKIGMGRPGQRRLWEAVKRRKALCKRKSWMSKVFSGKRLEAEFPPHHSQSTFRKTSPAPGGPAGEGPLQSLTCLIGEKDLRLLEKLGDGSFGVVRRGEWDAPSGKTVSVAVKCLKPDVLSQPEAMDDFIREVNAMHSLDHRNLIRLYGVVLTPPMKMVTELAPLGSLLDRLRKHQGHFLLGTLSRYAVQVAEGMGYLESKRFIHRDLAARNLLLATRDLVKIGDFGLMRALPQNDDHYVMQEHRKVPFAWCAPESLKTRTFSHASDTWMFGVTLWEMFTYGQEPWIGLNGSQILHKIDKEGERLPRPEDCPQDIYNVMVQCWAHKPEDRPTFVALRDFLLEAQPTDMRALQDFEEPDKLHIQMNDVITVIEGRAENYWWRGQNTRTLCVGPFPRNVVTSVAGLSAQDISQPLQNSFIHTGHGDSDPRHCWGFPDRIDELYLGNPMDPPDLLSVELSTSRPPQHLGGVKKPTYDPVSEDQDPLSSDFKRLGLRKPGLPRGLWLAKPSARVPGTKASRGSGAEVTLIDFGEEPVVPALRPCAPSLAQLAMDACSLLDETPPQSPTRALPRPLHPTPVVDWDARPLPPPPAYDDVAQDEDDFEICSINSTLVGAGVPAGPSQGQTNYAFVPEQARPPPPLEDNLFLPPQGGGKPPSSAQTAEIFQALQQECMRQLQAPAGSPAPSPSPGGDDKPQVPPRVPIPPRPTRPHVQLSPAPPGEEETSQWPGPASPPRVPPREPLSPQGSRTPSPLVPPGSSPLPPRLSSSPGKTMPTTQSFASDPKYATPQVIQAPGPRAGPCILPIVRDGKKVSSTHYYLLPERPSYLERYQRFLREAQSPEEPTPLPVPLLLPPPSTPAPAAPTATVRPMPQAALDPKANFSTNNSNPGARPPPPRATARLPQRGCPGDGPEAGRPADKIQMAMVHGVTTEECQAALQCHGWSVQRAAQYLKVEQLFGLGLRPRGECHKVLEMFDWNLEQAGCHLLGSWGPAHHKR
CYP3A4, sequence (P08684 whole entry): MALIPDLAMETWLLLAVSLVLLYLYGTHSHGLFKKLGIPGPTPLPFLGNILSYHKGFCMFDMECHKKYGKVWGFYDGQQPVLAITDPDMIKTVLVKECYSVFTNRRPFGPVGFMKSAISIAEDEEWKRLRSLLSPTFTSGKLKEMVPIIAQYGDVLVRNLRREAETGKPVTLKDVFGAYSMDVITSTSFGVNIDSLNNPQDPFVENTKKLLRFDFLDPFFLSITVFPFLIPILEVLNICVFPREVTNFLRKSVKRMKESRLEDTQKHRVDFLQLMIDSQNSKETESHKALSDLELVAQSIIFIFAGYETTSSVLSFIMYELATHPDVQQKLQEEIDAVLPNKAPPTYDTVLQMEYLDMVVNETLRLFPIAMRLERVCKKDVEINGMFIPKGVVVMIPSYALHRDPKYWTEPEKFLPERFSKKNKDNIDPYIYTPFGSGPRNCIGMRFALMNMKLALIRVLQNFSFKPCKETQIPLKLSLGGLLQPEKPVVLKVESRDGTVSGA
CYP2D6, sequence (P10635 whole entry): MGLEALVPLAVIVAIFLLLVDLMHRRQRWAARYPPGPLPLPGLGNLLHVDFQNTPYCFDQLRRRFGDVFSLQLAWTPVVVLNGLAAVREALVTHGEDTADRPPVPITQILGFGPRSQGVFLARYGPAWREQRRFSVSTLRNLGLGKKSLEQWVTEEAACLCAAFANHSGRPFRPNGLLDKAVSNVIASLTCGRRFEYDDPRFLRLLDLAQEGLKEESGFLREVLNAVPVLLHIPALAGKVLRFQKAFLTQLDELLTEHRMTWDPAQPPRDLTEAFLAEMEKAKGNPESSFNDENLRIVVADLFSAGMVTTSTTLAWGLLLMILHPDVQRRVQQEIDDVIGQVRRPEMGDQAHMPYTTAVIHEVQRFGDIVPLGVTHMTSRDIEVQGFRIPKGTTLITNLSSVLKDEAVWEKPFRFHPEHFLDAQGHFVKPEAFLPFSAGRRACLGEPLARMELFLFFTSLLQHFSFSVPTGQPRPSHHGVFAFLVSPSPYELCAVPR
Activated CDC42 kinase 1 (Mus musculus), sequence (O54967 whole entry): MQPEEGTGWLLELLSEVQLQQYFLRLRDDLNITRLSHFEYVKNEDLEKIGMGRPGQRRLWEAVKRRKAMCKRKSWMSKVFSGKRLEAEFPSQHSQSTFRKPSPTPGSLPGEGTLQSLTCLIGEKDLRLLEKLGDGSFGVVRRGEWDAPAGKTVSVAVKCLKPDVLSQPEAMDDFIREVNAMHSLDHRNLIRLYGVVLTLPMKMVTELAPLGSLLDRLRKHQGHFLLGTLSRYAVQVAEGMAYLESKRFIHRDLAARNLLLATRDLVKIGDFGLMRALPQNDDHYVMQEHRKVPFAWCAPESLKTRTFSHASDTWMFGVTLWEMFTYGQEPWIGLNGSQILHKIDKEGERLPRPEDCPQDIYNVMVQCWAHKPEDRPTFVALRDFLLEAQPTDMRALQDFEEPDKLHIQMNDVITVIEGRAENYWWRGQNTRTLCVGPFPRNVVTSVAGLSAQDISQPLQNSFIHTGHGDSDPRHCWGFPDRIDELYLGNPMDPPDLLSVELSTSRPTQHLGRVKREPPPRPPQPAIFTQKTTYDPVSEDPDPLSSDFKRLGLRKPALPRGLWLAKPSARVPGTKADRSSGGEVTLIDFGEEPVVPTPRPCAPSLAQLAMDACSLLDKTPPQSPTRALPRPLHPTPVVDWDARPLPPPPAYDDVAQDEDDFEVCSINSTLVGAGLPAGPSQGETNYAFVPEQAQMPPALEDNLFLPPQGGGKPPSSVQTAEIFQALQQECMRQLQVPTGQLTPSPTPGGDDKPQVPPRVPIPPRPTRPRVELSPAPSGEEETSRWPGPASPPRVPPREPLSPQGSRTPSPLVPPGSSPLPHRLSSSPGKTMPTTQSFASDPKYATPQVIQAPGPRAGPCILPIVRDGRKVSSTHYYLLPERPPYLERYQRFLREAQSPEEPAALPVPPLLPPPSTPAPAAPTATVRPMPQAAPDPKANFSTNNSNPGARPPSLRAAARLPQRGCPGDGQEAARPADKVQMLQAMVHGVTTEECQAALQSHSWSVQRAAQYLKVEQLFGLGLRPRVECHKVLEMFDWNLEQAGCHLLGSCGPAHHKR

`CCN1CCN(C(=O)c2ccc(Nc3ncc4c(n3)N(C)C(=O)N(c3cc(NC(=O)c5cccc(C(F)(F)F)c5)ccc3C)C4)cn2)CC1` had a 50% inhibitory concentration (IC50) in data set [1] of 2 nM. Also, the GI50 at 72 h in data set [2] was 728 nM. Moreover, in the data set on OCI-AML-3 [3], it took 122 nM to inhibit growth by half (GI50). Besides, the remaining at 0.5 h, 1 µM came to 23.3% in data set [4] and 24.2% in data set [5]. In addition, the activity at 10 µM is 29% at CYP2C9, 32.8% at CYP2D6 and 94.2% at CYP3A4. For the same molecule, the “reduction in P70S6K1 phosphorylation (active/inactive)” value (shortened to “reduction … (active/inactive)”) in [6] is “Active”. For the same molecule, the inhibition entry at Activated CDC42 kinase 1 [7] was “Active”. Moreover, the “reduction in AKT S473 phosphorylation (qualitative)” value (shortened to “reduction … (qualitative)”) on Activated CDC42 kinase 1 [8] was “Active”. Besides, the “reduction in JNK phosphorylation (qualitative call)” value (“reduction in JNK phosphorylation” below) in data set [9] is “Active”.
Molecule `CC(=O)N1CCN(c2ccc(Nc3ncc4c(n3)N(C)C(=O)N(c3cc(NC(=O)c5cccc(C(F)(F)F)c5)ccc3C)C4)cn2)CC1` returned a half-inhibitory concentration (IC50) in [1] of 1 nM. The GI50 at 72 h in data set [2] was found to be 402 nM. In the data set with OCI-AML-3 [3], this molecule displayed a concentration for 50% growth inhibition (GI50) of 179 nM. In addition, the remaining at 0.5 h, 1 µM in [4] worked out at 38%; in [5] it was 49.1%. Moreover, the activity at 10 µM worked out at 15.6% at CYP2C9, 83.1% at CYP2D6 and 88.5% at CYP3A4. Besides, the “growth inhibition (GI)” value with OCI-AML-3 [10] and in the data set on OCI-AML-3 [11] was “Active” throughout.
`Cc1ccc(Nc2ncc3c(n2)N(C)C(=O)N(c2cc(NC(=O)c4ccc(CN5CCC(N(C)C)C5)c(C(F)(F)F)c4)ccc2C)C3)cn1` (configuration not stated): in data set [1], the half-inhibitory concentration (IC50) stood at 2 nM. Besides, the concentration for 50% growth inhibition (GI50) at 72 h in data set [2] came to 636 nM. The same molecule gave a GI50 in the data set on OCI-AML-3 [3] of 37 nM. For the same molecule, the figures for the remaining at 0.5 h, 1 µM in [4] and in [5] were 43.1% and 58.7%, respectively. The activity at 10 µM at CYP2C9 is 55.1%; at CYP2D6 it was 4.9%; at CYP3A4, 21.6%. Moreover, the “reduction … (active/inactive)” value in data set [6] was “Active”. For the same molecule, the inhibition entry on Activated CDC42 kinase 1 [7] was “Active”. The “reduction … (qualitative)” value at Activated CDC42 kinase 1 [8] is “Active”. Moreover, the “reduction in JNK phosphorylation” value in data set [9] was “Active”. In addition, the “growth inhibition (GI)” value in the data set with OCI-AML-3 [10] and in the data set with OCI-AML-3 [11] was “Active” in each case.
Molecule `Cc1ccc(NC(=O)c2cccc(C(F)(F)F)c2)cc1N1Cc2cnc(N)nc2N(C)C1=O` yielded a 50% inhibitory concentration (IC50) in [1] of 28 nM. Besides, in data set [2], the GI50 at 72 h was determined as 2110 nM. For the same molecule, the 50% growth inhibitory concentration (GI50) in the data set with OCI-AML-3 [3] is 466 nM. Besides, the remaining at 0.5 h, 1 µM in [4] was 67.9%; in data set [5], 80%. Besides, the activity at 10 µM was 68.1% on CYP2C9, 82.2% at CYP2D6 and above 100% on CYP3A4. The “reduction … (active/inactive)” value in [6] was “Active”. Moreover, at Activated CDC42 kinase 1 [7], the inhibition entry was “Active”. In addition, the “reduction … (qualitative)” value on Activated CDC42 kinase 1 [8] was “Active”. In data set [9], the “reduction in JNK phosphorylation” value was “Active”. The “growth inhibition (GI)” value with OCI-AML-3 [10] and with OCI-AML-3 [11] was “Active” each time.
Turning to `Cc1cc(Nc2ncc3c(n2)N(C)C(=O)N(c2cc(NC(=O)c4cccc(C(F)(F)F)c4)ccc2C)C3)n(C)n1`, it took 5 nM to reach half-maximal inhibition in data set [1] (IC50). In addition, the GI50 at 72 h in data set [2] is 2060 nM. Moreover, in the data set with OCI-AML-3 [3], the GI50 is 208 nM. For the same molecule, the values for the remaining at 0.5 h, 1 µM in [4] and in [5] were 69.9% and 74.7%, respectively. For the same molecule, the activity at 10 µM on CYP2C9 is 38.3%; at CYP2D6 it was 72%; on CYP3A4 it was above 100%. Besides, the “reduction … (active/inactive)” value in data set [6] is “Active”. At Activated CDC42 kinase 1 [7], the inhibition result is “Active”. In addition, at Activated CDC42 kinase 1 [8], the “reduction … (qualitative)” value is “Active”. The “reduction in JNK phosphorylation” value in data set [9] was “Active”.

The IC50 is the concentration needed to halve the response being measured. Read a low IC50 as inhibition by little substance. Broadly, the GI50 is the concentration at which growth is held to half of that of the control.

The values are drawn from ChEMBL document CHEMBL4196175, “First SAR Study for Overriding NRAS Mutant Driven Acute Myeloid Leukemia” (J Med Chem, 2018).
